High-throughput results from PubChem.
Only some compounds are listed: those with a hit (about 3.5% of all), similar ones and a draw of the others.
RGS4 pot – RGS4 potentiation or activation; HEK293 M3R/inducible RGS4, carbachol calcium flux Fluo4; stronger effect = lower value; B-score at 10 µM; 0.92% of 310,000 active;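 active = B-score of the integrated calcium signal more than 4 SD below the library mean, with starting fluorescence not abnormally high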;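 note: negative B-score means reduced calcium response which marks RGS4 activation or potentiation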
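System – HEK293 FlpIn-TREx cells, stable M3R, doxycycline-inducible RGS4 · Reagent – ECmax carbachol challenge · Times – compound preincubation 20 min at room temperature before agonist · Technique – Fluo4 fluorescence kinetic imaging of calcium · Measure – B score of integrated Fluo4 ratio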
RGS4 block – inhibitors of human RGS4 | 0.45% of 310,000 active | HEK293 M3R/RGS4 inducible, Fluo-4 calcium flux; stronger effect = higher value; triggered by carbachol at its EC20 | B-score at 10 µM | P49798;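 active = B-score, a plate-corrected calcium signal, over three deviations above library mean, with baseline fluorescence within five deviations of library mean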;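 note: RGS4 expression induced by doxycycline in cells with stable M3 receptor; B-score is computed from the integrated fluorescence ratio over baseline after carbachol; higher B-score means a larger calcium signal and so more RGS4 inhibition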
Target sequence (P49798 whole entry, looked up): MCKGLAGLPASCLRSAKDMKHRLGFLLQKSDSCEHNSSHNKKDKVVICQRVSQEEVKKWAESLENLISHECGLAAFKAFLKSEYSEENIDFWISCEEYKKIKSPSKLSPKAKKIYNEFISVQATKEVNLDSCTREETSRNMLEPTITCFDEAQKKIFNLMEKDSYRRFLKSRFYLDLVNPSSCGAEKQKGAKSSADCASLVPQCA
MrgX1 agonist – human MrgX1 receptor agonism, primary screen | B-score at 10 µM | 0.44% of 310,000 active | AID 588627 | MrgX1-HEK293 cells, Fluo-4 calcium fluorescence, agonist mode; stronger effect = higher value | Q96LB2;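 active = calcium response B-score plate-corrected fluorescence ratio at least 3 library SD, with starting fluorescence B-score inside 5 SD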
Target sequence (Q96LB2 whole entry, looked up): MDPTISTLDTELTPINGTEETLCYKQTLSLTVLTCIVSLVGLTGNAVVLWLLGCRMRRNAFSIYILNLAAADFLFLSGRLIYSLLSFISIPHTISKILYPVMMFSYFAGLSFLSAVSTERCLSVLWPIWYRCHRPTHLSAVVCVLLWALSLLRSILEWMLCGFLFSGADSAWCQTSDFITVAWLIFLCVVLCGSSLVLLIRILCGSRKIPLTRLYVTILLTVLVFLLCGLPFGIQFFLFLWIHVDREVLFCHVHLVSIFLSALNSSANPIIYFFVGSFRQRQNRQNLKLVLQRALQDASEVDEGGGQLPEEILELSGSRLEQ
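System: HEK293 cells stably expressing human MrgX1 receptor; Dosing: test compound in the initial addition of three; Schedule: overnight plating, then 30 min 37 °C plus 30 min room-temperature dye loading; Detection: kinetic calcium dye fluorescence, Fluo-4 NW; Controls: per-plate positive and negative controls for Z′ factor.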
MrgX1 allo act – allosterically activates human MrgX1 receptor signaling. MrgX1-HEK293, Fluo-4 calcium flux, FDSS; stronger effect = higher value. B-score at 10 µM. 0.63% of 310,000 active. AID 588675;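 active = plate-corrected calcium response at least 3 library SD above typical, normal starting fluorescence, not activating the receptor alone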;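 note: compound read alongside a low EC10 to EC30 dose of BAM8-22 agonist; peak minus trough fluorescence over baseline measured at the second addition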
MrgX1 antagonist – antagonists of human MrgX1 receptor; B-score at 10 µM; MRGX1-HEK293 calcium flux, Fluo-4, BAM8-22 antagonism; stronger effect = lower value; 1.3% of 310,000 active; AID 588676; Q96LB2;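 active = calcium-response B-score plate-corrected more than 3 library SD below zero, starting fluorescence within 5 deviations, no agonist response on first addition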;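 note: peak minus trough fluorescence over baseline after final BAM8-22 challenge near maximal dose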
Hits are given with their value; i = inactive; nt = no result given.

SMILES | RGS4 pot | RGS4 block | MrgX1 agonist | MrgX1 allo act | MrgX1 antagonist
CCCCC(CC)C(=O)Nc1ncc([N+](=O)[O-])s1 (stereo unspecified) | i | i | i | 7.4 | i
O=C(Nc1ccc(N2CCOCC2)cc1)c1ccc2nc(-c3ccco3)c(-c3ccco3)nc2c1 | i | i | i | i | i
O=C1CCCCC1C(Nc1ccc(Br)cc1)c1ccccc1 (stereo unspecified) | -7.5 | i | i | i | i
CCOC(=O)N1CCN(C(=O)CCc2ccc(S(=O)(=O)NC(C)(C)C)cc2)CC1 | i | i | i | i | i
Cc1cc(C)c(NC(=O)CCCCCNC2CCCCC2)c(C)c1 | i | i | i | i | i
Cn1cc(/C=C(\NC(=O)c2ccccc2Cl)C(=O)NCCCn2ccnc2)c2ccccc21 | i | i | i | i | i
CCOC(=O)c1c(/N=C/c2ccc(OC)cc2O)sc2c1CCN(C)C2 | i | i | i | i | -4.8
COCC(=O)n1nc(-c2ccccc2)nc1NCc1ccc(N(C)C)cc1 | i | i | i | i | i
CCCOc1ccc(N)cc1N | i | i | i | i | -6.7
ClCC1=Nc2cccc3cccc(c23)N1 | i | 8.7 | i | i | i
CSc1ccc(/C=C2\C(=N)N3N=C(CC(=O)N4CCOCC4)SC3=NC2=O)cc1 | i | i | i | 11.1 | i
O=C(O)c1cccc(N=C2NC(=O)C(CO)(CO)S2)c1 | i | i | i | i | i
CC1(C)CC(c2nc(-c3ccc(Cl)cc3)cs2)CCS1 (stereo unspecified) | i | i | i | 8.7 | i
Cc1cccc(C(=O)OC(C)C(=O)Nc2ccc(S(=O)(=O)N3CCCC3)cc2)c1O (stereo unspecified) | -7.3 | i | i | i | i
C[C@@H]1O[C@@H](O[C@H]2[C@H](Oc3cc(O)c4c(c3)OC(c3ccc(O)cc3)CC4=O)O[C@H](CO)[C@@H](O)[C@@H]2O)[C@H](O)[C@H](O)[C@H]1O (stereo partly specified) | i | i | i | i | i
CCN(CC)CCNC(=O)c1ccc(NC(=O)c2cn(-c3ccc(F)cc3)nc2-c2cccc(OC)c2)cc1 | -11 | i | i | i | i
CCCCCCCCCCCCCCCC[N+](C)(C)CCN(Cc1ccc(OC)cc1)c1ncccn1 | nt | nt | 55.8 | i | i
Brc1ccccc1OCCCOc1cccc2cccnc12 | i | i | i | i | i
COc1ccc2nc(N3C(=O)/C(=C/c4ccccc4)NC3=S)sc2c1 | i | i | i | 6.78 | i
Cc1ccccc1CS(=O)(=O)CCC(=O)NCCCN1CCN(c2ccccc2F)CC1 | i | i | i | i | i
CCN(CC)CCNC(=O)c1ccc(NC(=O)c2cn(-c3ccccc3)nc2-c2cccs2)cc1 | -8.1 | i | i | i | i
CC1=NOC(=O)/C1=C/c1ccc(N(C)C)cc1 | i | i | 45.7 | i | i
Cc1cccc(NS(=O)(=O)c2ccc(NC(=O)CN(c3cc([N+](=O)[O-])ccc3C)S(C)(=O)=O)cc2)c1 | i | 6.57 | i | i | i
O=C(/C=C/c1cccs1)N1CCC2(CC1)Oc1ccc(Cl)cc1C(=O)C21CC(c2ccc(Cl)cc2)=NO1 (stereo unspecified) | i | i | i | i | i
COC(=O)c1ccc(CSc2nc3ccc(S(=O)(=O)N4CCOCC4)cc3[nH]2)cc1 | i | i | i | i | i
SMILES | RGS4 pot | RGS4 block | MrgX1 agonist | MrgX1 allo act | MrgX1 antagonist
S=C(NCCc1ccccc1)NN=C1CCCCCC1 | i | i | i | 7.4 | i
O=C(CN1CCN(Cc2ccccc2Cl)C1=O)NCc1ccccn1 | i | i | i | i | i
COc1ccc(CN=CC2=C(O)CNC2=O)cc1 | i | i | i | i | i
O=C(NCC(c1ccco1)N1CCN(c2ccc(F)cc2)CC1)C1CCCCC1 (stereo unspecified) | i | i | i | i | i
Cc1cnccc1CNC(=O)C1CCC(=O)N(Cc2ccc(Cl)cc2)C1 (stereo unspecified) | i | i | i | i | i
COC(=O)C1=NN(C(=O)c2ccc(C)cc2)C(O)(c2ccc(Cl)cc2)C1 (stereo unspecified) | i | i | 67 | i | i
CCOC(=O)N1CCN(C(=O)C(NC(=O)c2ccc(CC)cc2)C(C)C)CC1 (stereo unspecified) | i | i | i | i | i
C=CCn1c(SCC(=O)Nc2ccc(F)cc2)nc2ccccc2c1=O | i | i | i | i | i
O=C1NC(=S)N/C1=C/c1ccc2c(c1)OCO2 | i | i | i | i | i
CN(C)c1ccc(C2C=C(c3ccc(Cl)cc3OC(F)F)Nc3ncnn32)cc1 (stereo unspecified) | i | i | 40 | i | i
Cn1c(C(=O)N(Cc2ccccc2)Cc2cccs2)cc2sccc21 | -7.85 | i | i | i | i
O=C1NC2(CCCCC2)C(=O)N1Cc1ccc([N+](=O)[O-])cc1 | i | i | i | i | -7.2
CC(=O)Nc1cccc(NC(=O)CSc2ncc(-c3ccc(Cl)cc3)n2Cc2ccco2)c1 | -8.6 | i | i | i | i
COc1ccc(C(=O)Nc2ccccc2C(=O)O)cc1Cl | i | i | i | i | i
CCCCCn1c(N2CCC(Cc3ccccc3)CC2)nc2c1c(=O)[nH]c(=O)n2C | -9 | i | i | i | i
CC(C)CN(CC(C)C)S(=O)(=O)N1CCC(C(=O)NCCc2ccc(Cl)cc2)CC1 | i | i | i | i | -7.6
CC(c1ccccc1)N1C(=O)c2ccc(C(=O)Nc3ccc(Br)cc3C(=O)O)cc2C1=O (stereo unspecified) | i | i | i | i | -11.1
CCN(CC(=O)Nc1ccc(Cl)c(S(=O)(=O)N(C)C)c1)CC(=O)NC(C)C | i | i | i | i | i
O=C(O)CCCCCN1C(=O)/C(=C\c2cn(-c3ccccc3)nc2-c2cccs2)SC1=S | -6.98 | i | i | i | i
Cc1ccc(C)c(NC(=S)N2CCCCCC2)c1 | nt | nt | i | i | i
COc1cc(/C=C2\C(=N)N3N=C(S(C)(=O)=O)SC3=NC2=O)ccc1OCCOc1ccc(C)cc1 | -7.15 | i | i | i | i
CN1CC(=O)N(CC(=O)Nc2cc(Cl)cc(Cl)c2)C1=O | i | i | i | i | i
COc1ccc(Cl)cc1NC(=O)CN(C)C(=O)c1cc2ccccc2cc1O | i | i | i | i | i
CC1CC(C)CN(C(=O)c2ccccc2Nc2ccc(SC(F)F)cc2)C1 (stereo unspecified) | -7.4 | i | i | i | i
CC(=O)Nc1cccc(C(=O)/C=C/c2ccc(/C=C/C(=O)c3cccc(NC(C)=O)c3)cc2)c1 | i | 4.75 | i | i | i
SMILES | RGS4 pot | RGS4 block | MrgX1 agonist | MrgX1 allo act | MrgX1 antagonist
CCOc1ccc(C2C(C#N)=C(C)NC3=C2C(=O)c2ccccc23)cc1 (stereo unspecified) | i | i | i | i | i
COc1ccc(-c2cnnc(N/N=C/c3ccc(C)o3)n2)cc1 | i | i | i | i | -5.2
Cn1c(=O)c(C(=O)COC(=O)c2cc(C(F)(F)F)nc3c(C(F)(F)F)cccc23)c(N)n(CC2CC2)c1=O | -8.9 | i | i | i | -7.5
O=C1S/C(=C/c2ccc(N3CCOCC3)o2)C(=O)N1Cc1c(F)cccc1Cl | i | i | i | 9.4 | i
Cc1cccc(-n2c(SCc3cc(=O)n4ccsc4n3)nc3ccccc32)c1 | -7.4 | i | i | i | i
Cc1nc2ccccn2c1/C(O)=C1\C(=O)C(=O)N(CCCN(C)C)C1c1ccc(F)cc1 (stereo unspecified) | nt | nt | i | i | -4.8
